Bim-Mcl-1 – inhibitors of Bim-Mcl-1 interaction, human; Q07820; Bead-based flow cytometry, Bim peptide-Mcl-1 binding; inhibition, % at 10 µM; 0.1% of 190,000 active; in the data active = inhibition above about 40%;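 note: 0% = no compound tracer wells and 100% = peptide blocker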
Target sequence (Q07820 whole entry, looked up): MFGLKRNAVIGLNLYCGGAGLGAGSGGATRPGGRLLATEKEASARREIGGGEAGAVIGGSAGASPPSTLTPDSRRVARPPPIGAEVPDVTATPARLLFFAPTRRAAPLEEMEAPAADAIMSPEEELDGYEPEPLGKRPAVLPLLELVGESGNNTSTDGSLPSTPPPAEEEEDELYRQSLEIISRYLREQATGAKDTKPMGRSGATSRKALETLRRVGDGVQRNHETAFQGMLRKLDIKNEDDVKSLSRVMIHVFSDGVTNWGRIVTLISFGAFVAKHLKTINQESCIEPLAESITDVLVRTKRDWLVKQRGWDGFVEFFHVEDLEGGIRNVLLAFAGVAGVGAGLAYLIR
Hck Nef HTS – inhibitors of human Hck kinase activated by Nef; P08631; Recombinant Hck-YEEI plus Nef, Z-Lyte FRET kinase assay; inhibition, % at 20 µM; 0.68% of 220,000 active; AID 463187;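 active = Hck-Nef kinase inhibition above about 50%, limit read from the data; inactive = inhibition below that limit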;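 note: 0% = DMSO with Hck plus Nef and 100% = Hck alone without Nef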
Mcl1 Bid PPI – Mcl-1/Bid interaction inhibition | TR-FRET Mcl-1/Bid-Dy647 peptide binding, 1536-well | inhibition, % at 21.7 µM | 0.97% of 220,000 active | AID 1021;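 active = compounds that cut the binding signal by more than half at the single screening dose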;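 note: His-tagged Mcl-1 with europium anti-His antibody binding Bid BH3 peptide; 0% = Mcl-1 plus peptide wells and 100% = peptide-only wells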
14-3-3 Bad PPI – disrupts binding of bovine 14-3-3 zeta to phospho-Bad peptide; P63103; TR-FRET 14-3-3zeta/Dy647-pBad peptide displacement, 1 h; inhibition, % at 21.7 µM; 0.71% of 220,000 active;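 active = inhibition above about 70%, limit read from the data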;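 note: 0% = full 14-3-3 plus peptide FRET controls and 100% = background without 14-3-3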
Mcl1 Noxa PPI – Mcl-1/Noxa interaction inhibition; AID 1022; TR-FRET Mcl-1/Noxa peptide binding, 2 h; inhibition, % at 21.7 µM; 1.5% of 220,000 active;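 active = compounds that cut the protein-peptide binding signal by more than 50% relative to plate controls in a single-dose test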;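 note: His-tagged Mcl-1 with rhodamine Noxa BH3 peptide and terbium anti-His antibody; 0% = Mcl-1 plus Noxa peptide wells and 100% = peptide-only wells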
Biofilm kill mix – mixture kills Candida albicans biofilm cells; C. albicans biofilm persisters + clotrimazole, fluorescence viability; primary screen in compound mixtures of four per well; inhibition, % at 7.6 µM; 0.02% of 120,000 active;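 active = inhibition above 30.3% in the primary screen of four-compound pools, then above 30% when the compound was retested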;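 note: compounds exposed to preformed 24 h biofilms for 48 h; 0% = untreated biofilm control and 100% = clotrimazole plus chlorhexidine kill blank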
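Assay system: C. albicans biofilms / Medium: RPMI/MOPS medium, pH 7.0 / Schedule: biofilm formation 24 h, compound exposure 48 h, 37 °C / Measured by: Alamar Blue fluorescence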
* marks the source's active call; other numbers are inactive results; nt = not tested or not shown. Only some compounds are listed: those with a hit (about 3.2% of all), similar ones and a draw of the others.

SMILES | Bim-Mcl-1 | Hck Nef HTS | Mcl1 Bid PPI | 14-3-3 Bad PPI | Mcl1 Noxa PPI | Biofilm kill mix
COc1ccc(N2C(=O)/C(=C/c3cccs3)C(=O)NC2=S)cc1 | nt | 21 | 44 | 12 | 62* | 26
Cc1ccc(N2C(=O)NC(=O)/C(=C/c3cnc(-c4ccccc4)nc3)C2=O)cc1C | -1 | 19 | 20 | 17 | 75* | 18
O=C1NC(=O)N(c2ccccc2)C(=O)/C1=C/c1ccc(Sc2ccccc2)o1 | -2 | 3 | 29 | 9 | 29 | nt
O=C1NC(=O)N(c2ccccc2F)C(=O)/C1=C/c1ccc(Sc2nc3ccccc3[nH]2)o1 | 12 | 4 | 31 | 23 | 66* | 9
CC12CN3CN(C1)CC(c1ccccc1)(C3)C2=O | -5 | 7 | -4 | -10 | 7 | 14
CN(C)P1(N(C)C)=NC(C(F)(F)F)=NC(C(F)(F)F)=N1 | -2 | -3 | -17 | -10 | 12 | nt
c1ccc(-c2nnc(C3CC(c4cccnc4)=NO3)o2)cc1 (stereo unspecified) | nt | 21 | 5 | 0 | -4 | 18
O=c1c2ccccc2nc(-c2ccco2)n1-c1cccnc1 | -6 | 0 | -20 | 9 | 97* | nt
Cc1ccc(/C=C2\C(=O)NC(=O)N(CC3CCCO3)C2=O)s1 (stereo unspecified) | nt | 9 | -32 | -5 | 25 | 25
O=[N+]([O-])c1cc(S(=O)(=O)c2ccc(O)c([N+](=O)[O-])c2)ccc1O | 0 | 4 | -70 | 0 | 85* | 17
CCC1(C)OC(c2ccccc2)=C/C(=C/C=C2C(=O)NC(=O)NC2=O)O1 (stereo unspecified) | 2 | 11 | -5 | -10 | 2 | 14
O=c1[nH]c2ccccc2n1CCCN1CCC(n2c(=O)[nH]c3cc(Cl)ccc32)CC1 | 0 | -3 | -9 | 92* | 23 | 2
O=C1NC(=O)N(c2cccc(Cl)c2)C(=O)/C1=C\c1ccc(Sc2nc3ccccc3[nH]2)o1 | -1 | 9 | -6 | 38 | 52* | 10
COc1ccc(OCC(=O)N2CCN(C(C)C)CC2)cc1 | -1 | 9 | 53* | 64 | 6 | 3
Cc1cccc(N2C(=O)NC(=O)/C(=C\c3cnc(-c4ccccc4)nc3)C2=O)c1 | 1 | 22 | 9 | -15 | 41 | 13
CN(C)C(Cc1ccc(Cl)cc1)C(=O)c1ccccc1 (stereo unspecified) | -1 | 2 | -2 | 6 | 12 | 27
CCOP(=S)(OCC)Oc1cc(C)oc(=O)c1Cl | nt | -17 | 7 | 9 | 16 | 13
Cc1ccc(N2CCN(CCc3ccccc3)CC2)cc1 | 0 | -1 | -4 | 83* | 16 | nt
Cn1c(O)c(C=NC2C(=O)C3(C)CCC2C3(C)C)c(=O)n(C)c1=O (stereo unspecified) | -2 | -1 | 2 | 1 | 14 | nt
CSc1nnc(OC(=O)N(C)C)n1-c1ccc(Cl)cc1 | nt | -1 | -15 | -1 | -18 | 16
CC(C)(C)NC(=S)N1CCn2cccc2C1c1cccnc1 (stereo unspecified) | -2 | 16 | -47 | -12 | -9 | 9
COC(=O)C(O)(c1c[nH]c2ccccc12)C(F)(F)F (stereo unspecified) | -1 | -1 | -10 | -7 | 4 | nt
COc1ccc(-n2cnc3cc(C(=O)N4CCC5(CC4)OCCO5)ccc32)cc1 | -3 | 6 | 0 | 6 | -14 | 10
Clc1ccccc1CN1CCN(c2ccccc2)CC1 | -4 | -1 | 6 | 83* | 23 | nt
Oc1c(Br)cc(Br)cc1Oc1ccc(Br)cc1Br | 0 | 5 | -2 | -12 | 31 | 17
CN(C)c1ccc(NC(=O)CN2C(=O)CN=C(c3ccccc3)c3cc(Cl)ccc32)cc1 | -3 | 2 | 2 | -21 | 78* | nt
CCOC(=O)c1cc(C(O)(C(=O)OC)C(F)(F)F)c(/N=C/N(C)C)o1 (stereo unspecified) | 0 | 1 | -23 | -14 | 86* | nt
COc1cccc(N2CCN(Cc3ccc(Cl)cc3)CC2)c1 | -3 | -1 | 1 | 34 | nt | nt
CCCC(=O)NC(Oc1ccc(OC)cc1)C(Cl)(Cl)Cl (stereo unspecified) | 6 | 4 | -28 | -11 | 13 | 4
COc1ccc(/C=C2/C(=O)NC(=S)N(C3CC3)C2=O)cc1CN1C(=O)c2ccccc2C1=O | 6 | 3 | 46 | 22 | 95* | 10

Screening results: PubChem BioAssay, several laboratories
